What was measured:
Format in all cases: ADME, organism-based
Design in all cases: dose 5 mg/kg, dosed compound name [14C]-apixaban, route oral
Conditions in all cases: in vivo
Spleen [1] = assay: Biodistribution in pregnant Sprague-Dawley rat spleen at 5 mg/kg, po administered as single dose measured after 24 hrs
Rattus norvegicus [2] = assay: Biodistribution in pregnant Sprague-Dawley rat kidney cortex at 5 mg/kg, po administered as single dose measured after 48 hrs
Method in brief: (§1)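 Fasted pregnant SD rats (n=6, 270-319 g) each received one oral gavage dose of [14C]apixaban, 5 mg/kg (100 μCi/kg), in 0.5% Tween 80/Labrafil. One rat was killed at each of 0.5, 1, 4, 8, 24 and 48 h. Carcasses were frozen in hexane/dry ice, cut into 40 µm sagittal sections, exposed to phosphor plates and quantified against [14C]glucose standards as µg eq/g. LLOQ was 0.037 µg eq/g.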

Rattus norvegicus [3] = assay: Biodistribution in fetal kidney of pregnant Sprague-Dawley rat at 5 mg/kg, po administered as single dose measured after 24 hrs
Method in brief: (§2)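 Quantitative whole-body autoradiography was run after a single 5 mg/kg (100 μCi/kg) oral gavage to fasted female or pregnant SD rats, one rat per time point. Carcasses were frozen in hexane/dry ice, and 40 µm sagittal sections were dried at −20°C for at least 48 h. Sections were exposed to a phosphor plate alongside [14C]glucose standards (0.001–6.5 µCi/g). Results are µg eq/g, with LLOQ 0.037 µg eq/g.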

Rattus norvegicus [4] = assay: Biodistribution in fetal blood of pregnant Sprague-Dawley rat at 5 mg/kg, po administered as single dose measured after 4 hrs
Method in brief: (§3)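 Pregnant rats, 270-319 g and fasted overnight, received [14C]apixaban by oral gavage at 100 μCi/kg in 0.5% Tween 80/Labrafil. One dam per time point was euthanized and frozen in hexane/dry ice. Fetal tissue radioactivity was measured by QWBA on 40 µm sagittal sections calibrated with [14C]glucose standards. Values are in µg eq/g, with LLOQ 0.037 μg eq/g.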

Harderian gland [5] = assay: Biodistribution in female Sprague-Dawley rat harderian gland at 5 mg/kg, po administered as single dose measured after 1 hr
Method in brief: (§4)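 [¹⁴C]Apixaban given by oral gavage at 5 mg/kg (100 μCi/kg) in 0.5% Tween 80 in Labrafil (1.0 mg/mL dosing solution) to rats fasted overnight through 4 h post-dose. One rat per time point; carcass frozen in hexane/dry ice. Quantitative whole-body autoradiography used 40 µm sagittal sections and a phosphor imaging plate calibrated with [¹⁴C]glucose standards (0.001–6.5 μCi/g). Read-out in µg eq apixaban/g; LLOQ 0.037 μg eq/g.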

Rattus norvegicus [6] = assay: Biodistribution in female Sprague-Dawley rat salivary gland at 5 mg/kg, po administered as single dose measured after 0.5 hrs
Method in brief: (§5)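 [14C]apixaban (20 μCi/mL in dosing solution) in 0.5% Tween 80 in Labrafil given by oral gavage to fasted female rats, 206-213 g, at 100 μCi/kg. One rat per time point was euthanized and snap-frozen. Sagittal 40 µm whole-body sections were read by QWBA phosphor imaging against [14C]glucose standards. Results are in µg eq apixaban/g, with LLOQ 0.037 μg eq/g.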

Rattus norvegicus [7] = assay: Biodistribution in pregnant Sprague-Dawley rat salivary gland at 5 mg/kg, po administered as single dose measured after 48 hrs
Method in brief: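 Pregnant SD rats (270-319 g) were fasted overnight and given one oral gavage of 5 mg/kg (100 μCi/kg) in 0.5% Tween 80 in Labrafil. One rat was euthanized per time point (0.5, 1, 4, 8, 24, 48 h) and the carcass frozen. 40 µm sagittal sections were phosphor-imaged against [14C]glucose standards and results reported as µg eq/g; LLOQ 0.037 µg eq/g.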

Blood [8] = assay: AUC (0 to t) in female Sprague-Dawley rat blood at 5 mg/kg, po administered as single dose
Rattus norvegicus [9] = assay: Biodistribution in fetal liver of pregnant Sprague-Dawley rat at 5 mg/kg, po administered as single dose measured after 48 hrs; method in brief: as §1
Thymus [10] = assay: Biodistribution in female Sprague-Dawley rat thymus at 5 mg/kg, po administered as single dose measured after 4 hrs; method in brief: as §4
Blood [11] = assay: Biodistribution in male Sprague-Dawley rat blood at 5 mg/kg, po administered as single dose measured after 0.5 hrs; method in brief: as §4
Rattus norvegicus [12] = assay: Biodistribution in fetal kidney of pregnant Sprague-Dawley rat at 5 mg/kg, po administered as single dose measured after 8 hrs; method in brief: as §1
Heart = assay: Biodistribution in female Sprague-Dawley rat heart at 5 mg/kg, po administered as single dose measured after 0.5 hrs; method in brief: as §4
Rattus norvegicus [13] = assay: Biodistribution in female Sprague-Dawley rat pituitary gland at 5 mg/kg, po administered as single dose measured after 8 hrs; method in brief: as §5
Thymus [14] = assay: Biodistribution in female Sprague-Dawley rat thymus at 5 mg/kg, po administered as single dose measured after 72 hrs; method in brief: as §2
Rattus norvegicus [15] = assay: Biodistribution in fetal liver of pregnant Sprague-Dawley rat at 5 mg/kg, po administered as single dose measured after 1 hr; method in brief: as §3
Rattus norvegicus [16] = assay: Biodistribution in female Sprague-Dawley rat kidney cortex at 5 mg/kg, po administered as single dose measured after 4 hrs; method in brief: as §5
Spleen [17] = assay: Biodistribution in female Sprague-Dawley rat spleen at 5 mg/kg, po administered as single dose measured after 1 hr; method in brief: as §4
Harderian gland [18] = assay: Biodistribution in pregnant Sprague-Dawley rat harderian gland at 5 mg/kg, po administered as single dose measured after 8 hrs
Rattus norvegicus [19] = assay: Biodistribution in female Sprague-Dawley rat bone marrow at 5 mg/kg, po administered as single dose measured after 4 hrs; method in brief: as §5
Brain [20] = assay: Biodistribution in female Sprague-Dawley rat brain at 5 mg/kg, po administered as single dose measured after 4 hrs
Method in brief: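 [14C]Apixaban (1.0 mg/mL, 20 μCi/mL in 0.5% Tween 80 in Labrafil) given as a single oral gavage of 5 mg/kg (100 μCi/kg) to fasted female SD rats, one rat per time point. Carcasses were frozen in hexane/dry ice and cut into 40 µm sagittal sections for QWBA against [14C]glucose standards. Brain radioactivity is reported as µg eq/g, with LLOQ 0.037 µg eq/g.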

Harderian gland [21] = assay: Biodistribution in pregnant Sprague-Dawley rat harderian gland at 5 mg/kg, po administered as single dose measured after 24 hrs; method in brief: as §1
Pancreas = assay: Biodistribution in male Sprague-Dawley rat pancreas at 5 mg/kg, po administered as single dose measured after 8 hrs
Method in brief: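 [14C]apixaban (1.0 mg/mL, 20 μCi/mL) in 0.5% Tween 80 in Labrafil, given by oral gavage at 100 μCi/kg to male rats (225-252 g) fasted overnight through 4 h post-dose. One rat per time point. Carcasses frozen in hexane/dry ice and cut into 40 µm sagittal sections. QWBA read on phosphor plates against [14C]glucose standards, reported as µg eq/g. LLOQ 0.037 µg eq/g.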

Brain [22] = assay: Biodistribution in pregnant Sprague-Dawley rat brain at 5 mg/kg, po administered as single dose measured after 1 hr

- Radiolabel recovery (Spleen [1]): < 0.037 ugequiv/g
- Radiolabel recovery (Rattus norvegicus [2]): Not detected assumed BLQ
- Radiolabel recovery (Rattus norvegicus [4]): 0.51 ugequiv/g
- Radiolabel recovery (Harderian gland [5]): 0.64 ugequiv/g
- Radiolabel recovery (Rattus norvegicus [6]): 0.28 ugequiv/g
- Radiolabel recovery (Rattus norvegicus [7]): Not detected assumed BLQ
- AUCt (Blood [8]): 3110 ngequiv.hr/g
- Radiolabel recovery (Thymus [10]): 0.3 ugequiv/g
- Radiolabel recovery (Blood [11]): 0.42 ugequiv/g
- Radiolabel recovery (Heart): 0.37 ugequiv/g
- Radiolabel recovery (Rattus norvegicus [13]): 0.22 ugequiv/g
- Radiolabel recovery (Thymus [14]): Not detected assumed BLQ
- Radiolabel recovery (Rattus norvegicus [15]): 0.22 ugequiv/g
- Radiolabel recovery (Rattus norvegicus [16]): 1.21 ugequiv/g
- Radiolabel recovery (Spleen [17]): 0.35 ugequiv/g
- Radiolabel recovery (Harderian gland [18]): 0.19 ugequiv/g
- Radiolabel recovery (Rattus norvegicus [19]): 0.26 ugequiv/g
- Radiolabel recovery (Brain [20]): < 0.037 ugequiv/g
- Radiolabel recovery (Harderian gland [21]): Not detected assumed BLQ
- Radiolabel recovery (Pancreas): 0.12 ugequiv/g
- Radiolabel recovery (Brain [22]): 0.06 ugequiv/g
SMILES: COc1ccc(-n2nc(C(N)=O)c3c2C(=O)N(c2ccc(N4CCCC[14C]4=O)cc2)CC3)cc1
- Radiolabel recovery (Rattus norvegicus [3]): Not sampled as not visualised in autoradiograph
- Radiolabel recovery (Rattus norvegicus [9]): Not sampled as not visualised in autoradiograph
- Radiolabel recovery (Rattus norvegicus [12]): Not sampled as not visualised in autoradiograph

From ChEMBL document CHEMBL3525963, “Tissue distribution and elimination of [14C]apixaban in rats” (Drug Metab Dispos, 2011)
